Compound activity: PubChem, several laboratories
A selection: hits, their analogues and other compounds. The true share with any hit is near 1.2%.
Efa HMGR inh: E. faecalis class II HMG-CoA reductase inhibition. purified E. faecalis HMGR, NADPH absorbance 340 nm kinetic. 190,000 tested, 0.41% active. inhibition, % at 10 µM. AID 1066;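 active = inhibition above a set limit, the median over all tested compounds plus 3 SD, cut at about 9.5% in these data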;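 also: enzyme runs in reverse so mevalonate oxidation gives rising NADPH absorbance; 0% = complete reaction with DMSO and 100% = background rate lacking mevalonate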
TNAP inh noacc: TNAP (human) inhibition, acceptor-free conditions; purified TNAP, CDP-star luminescence, 30 min; inhibition, % at 20 µM; 200,000 tested, 0.26% active; P05186;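 active = tissue-nonspecific alkaline phosphatase inhibition above about 50% at 20 µM in the single-dose screen, limit read from the data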;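 also: 0% = DMSO negative control and 100% = EDTA positive control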
Target sequence (P05186 whole entry, looked up): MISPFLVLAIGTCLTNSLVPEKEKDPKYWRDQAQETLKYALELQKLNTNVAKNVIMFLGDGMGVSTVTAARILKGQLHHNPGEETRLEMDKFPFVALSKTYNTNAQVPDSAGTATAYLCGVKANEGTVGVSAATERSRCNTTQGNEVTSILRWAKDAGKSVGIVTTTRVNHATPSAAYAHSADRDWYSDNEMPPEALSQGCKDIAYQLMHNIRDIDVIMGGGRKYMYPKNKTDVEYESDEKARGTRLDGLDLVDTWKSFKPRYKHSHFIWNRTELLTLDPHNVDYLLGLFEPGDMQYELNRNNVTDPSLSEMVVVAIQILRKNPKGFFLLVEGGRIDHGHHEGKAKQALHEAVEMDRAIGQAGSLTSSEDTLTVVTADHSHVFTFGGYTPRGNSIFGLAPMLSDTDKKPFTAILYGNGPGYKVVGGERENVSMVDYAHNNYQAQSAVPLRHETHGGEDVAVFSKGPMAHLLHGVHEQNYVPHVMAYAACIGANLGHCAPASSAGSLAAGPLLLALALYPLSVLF
TNAP inh hiacc: TNAP (human) inhibition, high acceptor | P05186 | purified TNAP, CDP-star luminescence, 1 M DEA | inhibition, % at 20 µM | 200,000 tested, 0.03% active;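 active = over 50% inhibition of tissue-nonspecific alkaline phosphatase at 20 µM in the single-dose screen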;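 also: plate controls were DMSO wells for no effect and EDTA-quenched wells as full inhibition for full effect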
Insulin prom inh: TRM-6 insulin promoter activity inhibition | TRM-6 cells (human fetal islet line), insulin promoter-eGFP reporter, imaging; reporter expression induced with tamoxifen | inhibition, % at 2 µM | 130,000 tested, 0.9% active;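 active = inhibition above the mean plus 3 SD, with well images judged a real hit on visual review, cut at about 60% in these data, passing the limit was not always enough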
TNAP act hiacc: increases human TNAP activity under high phosphate acceptor concentration; AID 1136; activation factor at 20 µM; purified TNAP, CDP-star luminescence, 1 M DEA, 30 min; stronger effect = higher value; 0 = EDTA background, 1 = DMSO-only activity; 200,000 tested, under 10 active;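 active = activation factor at least 2 at 20 µM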
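Dosing: 20 µM single point. System: human TNAP. Amount: TNAP 1/800 final. Incubation: 30 min, room temperature. Read-out: TNAP activation factor scaled between EDTA and DMSO control wells. Signal: luminescence from CDP-star hydrolysis. Medium: 1 M DEA, pH 9.8, Mg2+, Zn2+. Control set: EDTA negative control, DMSO positive control.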
* = called active by the depositor; . = no result shown; ! = not confirmed by another sample.

SMILES | Efa HMGR inh | TNAP inh noacc | TNAP inh hiacc | Insulin prom inh | TNAP act hiacc
O=C(Oc1cccc2c(O)cccc12)c1ccccc1 | 0.7 | -7.1 | -0.8 | . | 1
COc1ccc(-c2cn3ccc4ccccc4c3n2)cc1 | -5.5 | -6.8 | -2.9 | 76.9* | 1
Cc1cc(C)nc(N2CCCC(C(=O)NCCc3ccc(F)cc3)C2)n1 (stereo unspecified) | -1.0 | -14.9 | -10.7 | 85.7* | 1.1
Cc1nn(-c2ccccc2)c(C)c1/C=N/NC(=O)c1cc(-c2ccc(Br)s2)[nH]n1 | -1.3 | 43.9 | 2.4 | . | 1
CNS(=O)(=O)c1ccc(NC(=O)c2ccccn2)cc1 | 1.1 | -17.0 | -1.4 | -53.9 | 1
O=C(NCc1ccccc1)N1CCC(n2cnc3cc(F)ccc32)CC1 | -3.3 | -2.5 | 0.8 | 77.8* | 1
CC1(C)Cc2c(sc3c2C2=NCCN2C=N3)CS1 | 0.2 | -18.8 | -4.0 | 87.1* | 1
Cc1cc(C)n2c(SCc3c(C)noc3C)nnc2n1 | -4.3 | -8.7 | -0.8 | 80.0* | 1
O=C(OCc1ccc([N+](=O)[O-])cc1)C1CC(=O)N(c2ccccc2)C1 (stereo unspecified) | -6.5 | -4.0 | -1.3 | 78.6* | 1
COC(=O)c1n[nH]c2ccccc12 | 1.4 | 55.3* | -7.7 | . | 1.1
O=C(Nc1ccccc1N1CCOCC1)c1cccnc1 | 10.1* | -8.0 | 1.3 | -8.3 | 1
O=C(O)/C=C/c1ccc(O)c(O)c1 | 0.9 | 54.7* | -3.9 | 13.6 | 1
COc1ccc(OC)c(Nc2nc(-c3sc(NC(=O)c4ccccc4)nc3C)cs2)c1 | 10.6* | -8.4 | -2.7 | 30.0 | 1
c1cc(Nc2ncnc3sc4c(c23)CCC4)ccn1 | -4.8 | -7.5 | -2.4 | -36.8 | 1
Cc1ccc(Cl)cc1NC(=O)COC(=O)C12CC3CC(CC(C3)C1)C2 | 14.0*! | -4.4 | -0.5 | -37.1 | 1
COc1cc(/C=C2\CC/C(=C\c3cc(OC)c(OC)c(OC)c3)C2=O)cc(OC)c1OC | -1.9 | 1.7 | -0.1 | 16.9 | 1
c1cc2c3c(cccc3c1)C(N1CCCCCC1)=N2 | -3.4 | -8.8 | 1.8 | 62.9 | 1
CCCC(=O)Nc1nnc(COC)s1 | 0.1 | -9.8 | -3.2 | 89.5* | 1
O=C(N/N=C/c1ccccc1)c1ccc(N2CCOCC2)c([N+](=O)[O-])c1 | 3.4 | -0.8 | 3.1 | -42.3 | 1
C[C@@H]1O[C@@H](Oc2c(-c3cc(O)c(O)c(O)c3)oc3cc(O)cc(O)c3c2=O)[C@H](O)[C@H](O)[C@H]1O | 5.4 | 51.5* | 11.6 | 40.0 | 0.9
C=CCn1c(SCc2csc(C)n2)nc2sc3c(c2c1=O)CCCC3 | -0.8 | -8.5 | -9.8 | 71.4* | 1.1
COC(=O)c1ccccc1NC(=S)N(Cc1ccc2c(c1)OCO2)Cc1cc2cc(OC)ccc2[nH]c1=O | -5.3 | -2.3 | -3.2 | . | 1
O=C(COC(=O)CN1C(=O)c2ccccc2C1=O)Nc1ccc(S(=O)(=O)N2CCCC2)cc1 | 12.1* | -16.3 | -5.7 | 35.1 | 1.1
COc1ccc(NC(=O)c2ccco2)cc1NC(=O)c1ccc(Br)o1 | 0.7 | -6.5 | 1.6 | 73.0* | 1
OCCC1CN(Cc2ccc3c(c2)CCO3)CCN1Cc1ccc(F)cc1 (stereo unspecified) | -2.2 | -9.2 | -6.6 | . | 1.1
SMILES | Efa HMGR inh | TNAP inh noacc | TNAP inh hiacc | Insulin prom inh | TNAP act hiacc
CN1CCN(C(=O)CSc2cc(=O)n(C)c3ccccc23)CC1 | -4.3 | -1.9 | 0.2 | . | 1
CCCc1nc2ccccc2c2nc(N)nn12 | -4.2 | -3.2 | -7.2 | 86.7* | 1.1
O=C(COC(=O)CCN1C(=O)c2ccccc2C1=O)Nc1ccc(S(=O)(=O)N2CCCC2)cc1 | 0.6 | -4.1 | -0.8 | . | 1
COc1ccc(N2C(=O)CCC2=O)cc1 | -0.1 | -9.0 | -2.2 | . | 1
C=CCNC(=S)NNC(=O)c1ccc(Br)cc1 | -1.9 | -104.4 | -3.2 | . | 1
Nc1nc(SCC(=O)N2CCc3ccccc3C2)[nH]c(=O)c1-c1ccccc1 | 0.7 | 6.5 | -4.8 | 75.0* | 1
C/C(=N\NC(=O)CSCc1ccccc1Cl)c1cc(O)ccc1O | 2.7 | 75.1* | 6.4 | . | 0.9
COc1ccc(CCC(C)Nc2cccc(F)c2)cc1 (stereo unspecified) | 1.0 | -9.0 | -2.9 | 63.3 | 1
CCC(C)NCCOCCOc1ccc(Cl)cc1Br (stereo unspecified) | -3.3 | -4.6 | -3.6 | . | 1
O=C(NNC(=O)C1CCCO1)c1ccc(F)cc1 (stereo unspecified) | 2.1 | -33.1 | -1.2 | 33.3 | 1
CCC(C)(C)NC(=O)C(c1ccc(OC)cc1)N(CCOC)C(=O)CCC(=O)Nc1nccs1 (stereo unspecified) | 10.3* | -6.9 | -5.0 | . | 1.1
Cc1ccc2cn[nH]c2c1[N+](=O)[O-] | -2.5 | 6.7 | -4.2 | 11.1 | 1
COc1cccc(/C=N/NC(=O)CN(CCc2ccccc2)S(=O)(=O)c2ccc(NC(C)=O)cc2)c1 | -7.2 | -2.7 | 0.0 | -13.3 | 1
C=CCn1c(SCc2csc(C)n2)nc2sc3c(c2c1=O)CCCCC3 | 0.0 | -0.1 | -6.0 | 34.5 | 1.1
CN(C)/C=C(/C(=O)c1ccc(Cl)cc1)S(=O)(=O)c1ccc(Cl)cc1 | 11.8* | -6.2 | -4.7 | -26.0 | 1
Cc1cc(NC(=O)CN2CCC(n3nnc4cc(C(F)(F)F)ccc43)CC2)no1 | -0.2 | -8.7 | -3.9 | . | 1
CC(C)CC(=O)CC1(O)C(=O)Nc2ccccc21 (stereo unspecified) | -5.2 | 0.2 | -3.6 | 38.9 | 1
CCCc1nc2sc3c(=O)n(N)cnc3c2c2c1CCCC2 | -0.6 | -4.4 | 1.7 | -22.2 | 1
COc1cc(/C=N/NC(=O)c2ccccc2)ccc1O | 5.1 | -8.6 | -1.6 | . | 1
O=C(Oc1ccccc1O)c1cccc2ccccc12 | 17.6* | 16.7 | -0.9 | . | 1
CCOC(=O)C1=NOC(CNc2ncc(C(F)(F)F)cc2Cl)C1 (stereo unspecified) | -3.7 | -5.3 | -5.7 | -28.6 | 1.1
O=[N+]([O-])c1ccc(NCCCO)c(S(=O)(=O)N2CCOCC2)c1 | -8.5 | -3.0 | -0.9 | -109.1 | 1
CCOc1ccc2nc(NC(=O)CN3CCC(n4nnc5cc(C(F)(F)F)ccc54)CC3)sc2c1 | -5.4 | -11.8 | -0.4 | 77.1* | 1
CCn1c(CSc2nc3ccccc3s2)nnc1SCC(=O)c1ccc(O)c(O)c1 | 0.5 | 79.5* | 11.0 | -12.7 | 0.9
COc1ccc(N2C(=O)C(CN3CCCCC3)C2c2ccccc2)cc1 (stereo unspecified) | 14.8* | -5.6 | -9.0 | -73.3 | 1.1
COc1cccc(NC(=O)CN2CCSc3ccccc32)c1 | -6.2 | -1.9 | -4.4 | . | 1
O=C(Nn1c(-c2ccc(Br)cc2)nc2ccccc2c1=O)c1cccnc1 | 2.9 | -9.2 | -1.8 | 77.8* | 1
Cc1ccc(CNC(=O)CCC(=O)c2cccs2)cc1 | -11.5 | -0.3 | -7.9 | . | 1.1
